Source: PubChem BioAssay (several laboratories)
MrgX1 antagonist: blocks BAM8-22 activation of human MrgX1 receptor; 1.3% of 310,000 active; B-score at 10 µM; Q96LB2; MRGX1-HEK293 calcium flux, Fluo-4, BAM8-22 antagonism; hits give low values;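 active = calcium-response B-score plate-corrected more than 3 library SD below zero, starting fluorescence within 5 deviations, no agonist response on first addition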;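 also: peak minus trough fluorescence over baseline after final BAM8-22 challenge near maximal dose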
Target sequence (Q96LB2 whole entry, looked up): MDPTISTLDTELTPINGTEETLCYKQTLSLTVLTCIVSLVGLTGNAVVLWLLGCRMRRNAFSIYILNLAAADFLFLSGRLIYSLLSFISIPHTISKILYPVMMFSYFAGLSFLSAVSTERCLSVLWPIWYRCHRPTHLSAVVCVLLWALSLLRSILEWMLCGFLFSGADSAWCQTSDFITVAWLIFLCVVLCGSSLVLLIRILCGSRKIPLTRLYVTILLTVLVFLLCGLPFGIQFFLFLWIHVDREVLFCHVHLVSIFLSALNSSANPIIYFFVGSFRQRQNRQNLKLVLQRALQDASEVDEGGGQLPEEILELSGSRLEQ
MrgX1 PAM: allosterically activates human MrgX1 receptor signaling; Q96LB2; MrgX1-HEK293, Fluo-4 calcium flux, FDSS; hits give high values; B-score at 10 µM; 0.63% of 310,000 active;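 active = plate-corrected calcium response at least 3 library SD above typical, normal starting fluorescence, not activating the receptor alone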;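 also: compound read alongside a low EC10 to EC30 dose of BAM8-22 agonist; peak minus trough fluorescence over baseline measured at the second addition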
MrgX1 agonist: activates human MrgX1 receptor signaling; B-score at 10 µM; MrgX1-HEK293 cells, Fluo-4 calcium fluorescence, agonist mode; hits give high values; 0.44% of 310,000 active; Q96LB2;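 active = calcium response B-score plate-corrected fluorescence ratio at least 3 library SD, with starting fluorescence B-score inside 5 SD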
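Test system: HEK293 cells stably expressing human MrgX1 receptor; Input: fifteen thousand cells per well; Dosing: compound delivered in addition one of three; Schedule: overnight seeding, then 1 h dark dye loading; Technique: Fluo-4 NW calcium fluorescence; Measure: B-scored fluorescence response ratio; Controls: positive and negative controls per plate.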
RGS4 pot: potentiators or activators of RGS4; B-score at 10 µM; AID 463111; HEK293 M3R/inducible RGS4, carbachol calcium flux Fluo4; hits give low values; 0.92% of 310,000 active;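 active = B-score of the integrated calcium signal more than 4 SD below the library mean, with starting fluorescence not abnormally high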;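 also: negative B-score means reduced calcium response which marks RGS4 activation or potentiation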
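Assay system: HEK293 FlpIn-TREx cells, stable M3R, doxycycline-inducible RGS4 / Probe or stimulus: carbachol, ECmax concentration / Times: overnight RGS4 induction, 30 min dye load 37 °C, 20 min compound RT / Signal: kinetic calcium fluorescence imaging with Fluo4-AM dye, 2 µM / Measure: Agonist-evoked peak-minus-minimum fluorescence over baseline, integrated ratio, B score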
RGS4 inh: inhibitors of human RGS4 | 0.45% of 310,000 active | HEK293 M3R/RGS4 inducible, Fluo-4 calcium flux; hits give high values; triggered by carbachol at its EC20 | P49798 | B-score at 10 µM;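 active = B-score, a plate-corrected calcium signal, over three deviations above library mean, with baseline fluorescence within five deviations of library mean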;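 also: RGS4 expression induced by doxycycline in cells with stable M3 receptor; B-score is computed from the integrated fluorescence ratio over baseline after carbachol; higher B-score means a larger calcium signal and so more RGS4 inhibition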
Target sequence (P49798 whole entry, looked up): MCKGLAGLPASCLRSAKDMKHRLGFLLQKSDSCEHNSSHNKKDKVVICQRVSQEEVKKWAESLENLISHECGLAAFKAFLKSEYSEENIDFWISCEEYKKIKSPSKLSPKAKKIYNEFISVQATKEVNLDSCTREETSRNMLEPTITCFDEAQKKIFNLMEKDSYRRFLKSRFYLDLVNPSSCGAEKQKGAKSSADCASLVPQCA
Hep lipid drop: modulators of hepatic lipid droplet formation. AML12 mouse hepatocytes, oleate lipid droplets, BODIPY imaging. inhibition, % at 6.5 µM. 0.4% of 240,000 active. AID 1656;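 active = lipid droplet intensity inhibited by at least 50%, with more than 500 cells counted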
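Assay system: AML12 mouse liver cells | Compound dosing: One dose, 6.5 µM compound | Read-out basis: Droplet intensity reduction, % inhibition | Measured by: Fluorescence imaging, 20x objective, two fields per well | Schedule: Overnight treatment with compound plus oleate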
* hit, by the source's call; i = inactive; . = no result given. In the library only some 3.8% were active in any assay of this set; here they are far more common.

SMILES	MrgX1 antagonist	MrgX1 PAM	MrgX1 agonist	RGS4 pot	RGS4 inh	Hep lipid drop
O=C1CC(c2ccco2)CC(O)=C1C=NCC1CCNCC1 (configuration not stated)	i	i	i	-7.78*	i	.
O=c1c2cc(Cl)cc(Cl)c2nc2n1CCC2	i	i	i	i	i	5.2
CCCCC(=O)NC(=S)Nc1cccc(NC(=O)CC)c1	i	i	i	i	i	.
S=C(NCCc1ccccc1)N/N=C/C1CCCCC1	i	9.07*	i	i	i	5.3
CCOC(=O)c1cnc2ccc(OCC)cc2c1N(C)Cc1ccccc1	i	i	i	i	i	-6.2
CC(C)[C@H](NC(=O)c1c(F)cccc1F)C(=O)Nc1cccc(Br)c1	i	i	i	i	i	-4.2
COc1ccc(S(=O)(=O)NCc2ccc(C(=O)N3CCN(Cc4ccccc4)CC3)cc2)cc1	i	i	i	i	i	6.4
CCOC(=O)NN1C(=O)c2ccccc2NC1c1ccccc1 (configuration not stated)	-4.55*	i	i	i	i	-3.0
CC(=O)Nc1ccc(/C=C2\Sc3ccccc3C2=O)cc1	i	i	i	i	i	2.4
Cc1c(Br)c([N+](=O)[O-])nn1CC(=O)NCCc1c[nH]c2ccccc12	-5*	i	i	i	i	-9.5
CCOC(=O)N1CCN(c2nc(N(c3ccccc3)c3ccccc3)nc(-n3ccnc3)n2)CC1	i	i	i	-7.09*	i	-2.3
CCOC(=O)C1=NN(C(=O)c2ccc(OC)cc2)C(O)(c2ccc(Cl)cc2)C1 (configuration not stated)	i	i	48.4*	i	i	-17.0
Cc1ccc(C2c3c(-c4ccccc4O)n[nH]c3C(=O)N2Cc2ccncc2)cc1 (configuration not stated)	i	i	i	i	i	6.8
CCCOc1ccc(C(=O)N/N=C/c2c[nH]c3ccc(Br)cc23)cc1	i	i	i	i	i	-21.2
O=C(Nc1ccc(-c2cn3c(n2)SCC3)cc1)c1ccc2ccccc2n1	i	i	i	-7.38*	i	41.7
CCc1ccc(OCC(=O)NNC(=O)c2nn(CC)c(=O)c3ccccc23)cc1	i	9.58*	i	i	i	4.7
Cc1ccc(OCc2n[nH]c(=S)n2Cc2ccccc2)cc1	i	i	i	i	i	18.9
Cc1nn(CC2CC2)c(=O)n1-c1ccc(Oc2ccccc2)cc1	i	i	i	i	i	-3.5
Cc1cc(C)c2c(N)c3cccc(C)c3nc2n1	i	i	i	i	i	-185.0
N#Cc1ccccc1COc1cccc2c1CCCC2O (configuration not stated)	i	i	i	i	i	-14.2
COc1ccc(C(=O)CC(=O)C(=O)NCCc2cccc(C)c2)cc1	i	i	i	i	i	2.7
Cc1ccc(C(=O)NNC(=O)C2CCCN(c3ncccn3)C2)cc1 (configuration not stated)	i	i	i	i	i	.
COc1cccc(CSc2nc3ccncc3[nH]2)c1	i	i	i	i	i	10.0
COc1cc(-c2nnc(NC(=O)c3ccco3)o2)cc(OC)c1OC	i	i	i	i	i	.
Cc1ccc(-c2nc(CN(Cc3cnn(C)c3)C(C)C)c(C)o2)o1	i	i	i	i	i	-8.0
SMILES	MrgX1 antagonist	MrgX1 PAM	MrgX1 agonist	RGS4 pot	RGS4 inh	Hep lipid drop
CCOc1ccc(N2CC(=O)Nc3ccccc3NCC2=O)cc1	-5.92*	i	i	i	i	.
CN(CC(=O)Nc1ccc(Cl)cc1)C(=O)CCC1CCCC1	i	i	i	i	i	2.9
Cc1cccc(OCc2n(CC(=O)OC3CC(C)CCC3C(C)C)c3ccccc3[n+]2C)c1 (configuration not stated)	-9.64*	i	i	-12.3*	i	11.5
CN(c1ncnc(N)c1[N+](=O)[O-])C1CCCCC1	i	i	26.8*	i	i	-0.7
O=C(O)CCc1ccc(-c2ccc(Cl)cc2)o1	i	i	i	i	i	8.5
O=C(NC1CCCC1)C(c1ccccc1)N(C(=O)c1ccco1)C1CCCC1 (configuration not stated)	i	i	i	i	i	-61.0
CCCc1ncc(C(O)c2cccc3ccccc23)n1C (configuration not stated)	i	i	i	i	i	-5.9
O=C(c1ccccc1)c1c2c(cc3sc4ccccc4[n+]13)-c1cccc3cccc-2c13	-8.81*	i	i	.	.	-66.7
O=C1C(Cc2cccc([N+](=O)[O-])c2)SC(=Nc2ccccc2)N1c1ccccc1 (configuration not stated)	i	i	i	i	i	-61.8
Cc1ccccc1C(=O)OC1CCN(C)CC1	i	i	i	i	i	.
CC1CCC(C(C)C)C(OC(=O)Cn2c(-c3ccccc3)[n+](C)c3ccccc32)C1 (configuration not stated)	-7.51*	i	i	i	i	-7.3
Cc1cccc(C(=O)OCC(=O)NN2C(=O)NC3(CCC(C)CC3)C2=O)c1O (configuration not stated)	i	i	i	i	i	.
O=C(NC(Nc1nc2ccc([N+](=O)[O-])cc2s1)(C(F)(F)F)C(F)(F)F)c1ccccc1Cl	-5.51*	i	i	i	i	-82.1
O=C1NC(=S)N/C1=C/c1cc([N+](=O)[O-])ccc1O	i	12.4*	i	i	i	-4.7
Cc1ccccc1OCC(=O)Nc1cc(Cl)ccc1Oc1ccccc1	i	i	i	i	i	-3.1
C=C[C@@]1(C)CC(=O)[C@]2(O)[C@@]3(C)[C@@H](O)CCC(C)(C)[C@@H]3[C@H](O)[C@H](OC(C)=O)[C@@]2(C)O1	i	10*	i	i	i	.
Cc1ccsc1C(C(=O)NC(C)(C)C)N(Cc1ccco1)C(=O)c1csnn1 (configuration not stated)	i	i	i	i	i	5.1
CC#CCCc1nc2ccccc2c(=O)n1N	-5.99*	i	i	i	i	-6.1
CN(C)c1ccc(/C=C(\C#N)C(=O)Nc2nc3c(s2)CCN(Cc2ccccc2)C3)cc1	i	i	49.6*	i	i	-3.3
Cc1nnc(SCc2cccc([N+](=O)[O-])c2)s1	i	i	i	-7.08*	i	2.7
